ChEMBL document CHEMBL1944580, “Synthesis of novel sulfonamide-1,2,4-triazoles, 1,3,4-thiadiazoles and 1,3,4-oxadiazoles, as potential antibacterial and antifungal agents. Biological evaluation and conformational analysis studies” (2012)
≈ marks a conversion by molar mass, not a printed value.

Key:
Enterobacter cloacae [1] = assay: Antibacterial activity against Enterobacter cloacae human isolate treated for 24 hrs followed by sub-cultivated for 72 hrs by micro dilution method; type: functional
In short: (§1)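 2 µl from each well was serially subcultured into 100 µl fresh broth per well and incubated a further 72 h. MBC is the lowest concentration with no visible growth, taken as 99.5% killing of the original inoculum. Streptomycin and ampicillin were the positive controls.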

Aspergillus flavus [2] = assay: Antifungal activity against Aspergillus flavus ATCC 9643 after 72 hrs by serial dilution method; type: functional; conditions: ATCC 9643, 72 h
In short: (§2)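 Modified microdilution MIC. Spores were washed from malt agar cultures with sterile 0.85% saline containing 0.1% Tween 80 and adjusted to about 1.0 × 10^5 per 100 µl well in malt broth. Compounds were dissolved in DMSO (1 mg/ml). Plates incubated 72 h at 28 °C. MIC is the lowest concentration with no visible growth under a binocular microscope. Bifonazole and ketoconazole were the references.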

Talaromyces funiculosus [3] = assay: Antifungal activity against Penicillium funiculosum ATCC 36839 treated for 72 hrs followed by sub-cultivated for 5 days by serial dilution method; type: functional
In short: (§3)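 MFC obtained after the 72 h, 28 °C malt-broth microdilution (spore inoculum about 1.0 × 10^5 per well, compounds from 1 mg/ml DMSO). 2 µl was serially subcultured into 100 µl broth per well and incubated a further 5 days at 28 °C. MFC is the lowest concentration with no visible growth, taken as 99.5% killing of the original inoculum.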

Aspergillus fumigatus [4] = assay: Antifungal activity against Aspergillus fumigatus human isolate treated for 72 hrs followed by sub-cultivated for 5 days by serial dilution method; type: functional; in short: as §3
Trichoderma viride [5] = assay: Antifungal activity against Trichoderma viride IAM 5061 treated for 72 hrs followed by sub-cultivated for 5 days by serial dilution method; type: functional; in short: as §3
Escherichia coli [6] = assay: Antibacterial activity against Escherichia coli ATCC 35210 after 24 hrs by micro dilution method; type: functional; conditions: ATCC 35210, 24 h
In short: (§4)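 Microdilution MIC in 96-well plates. Bacterial suspensions adjusted in sterile saline to 1.0 × 10^5 CFU/ml, giving 1.0 × 10^4 cfu per well in LB broth. Compounds tested at up to 1 mg/ml. Plates incubated 24 h. MIC taken as the lowest concentration with no visible growth under a binocular microscope. OD at 655 nm was also read against a blank and the positive control. Streptomycin and ampicillin were the positive controls.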

Fulvia fulva [7] = assay: Antifungal activity against Fulvia fulva after 72 hrs by serial dilution method; type: functional; in short: as §2
Trichoderma viride [8] = assay: Antifungal activity against Trichoderma viride IAM 5061 after 72 hrs by serial dilution method; type: functional; conditions: IAM 5061, 72 h; in short: as §2
Penicillium ochrochloron [9] = assay: Antifungal activity against Penicillium ochrochloron ATCC 9112 after 72 hrs by serial dilution method; type: functional; conditions: ATCC 9112, 72 h; in short: as §2
Bacillus cereus [10] = assay: Antibacterial activity against Bacillus cereus clinical isolate after 24 hrs by micro dilution method; type: functional; in short: as §4
Micrococcus flavus [11] = assay: Antibacterial activity against Micrococcus flavus ATCC 10240 treated for 24 hrs followed by sub-cultivated for 72 hrs by micro dilution method; type: functional; in short: as §1
Escherichia coli [12] = assay: Antibacterial activity against Escherichia coli ATCC 35210 treated for 24 hrs followed by sub-cultivated for 72 hrs by micro dilution method; type: functional; in short: as §1
Bacillus cereus [13] = assay: Antibacterial activity against Bacillus cereus clinical isolate treated for 24 hrs followed by sub-cultivated for 72 hrs by micro dilution method; type: functional; in short: as §1
Aspergillus niger [14] = assay: Antifungal activity against Aspergillus niger ATCC 6275 after 72 hrs by serial dilution method; type: functional; conditions: ATCC 6275, 72 h; in short: as §2
Listeria monocytogenes [15] = assay: Antibacterial activity against Listeria monocytogenes NCTC 7973 treated for 24 hrs followed by sub-cultivated for 72 hrs by micro dilution method; type: functional; in short: as §1
Fulvia fulva [16] = assay: Antifungal activity against Fulvia fulva treated for 72 hrs followed by sub-cultivated for 5 days by serial dilution method; type: functional; in short: as §3
Pseudomonas aeruginosa [17] = assay: Antibacterial activity against Pseudomonas aeruginosa ATCC 27853 treated for 24 hrs followed by sub-cultivated for 72 hrs by micro dilution method; type: functional; in short: as §1
Talaromyces funiculosus [18] = assay: Antifungal activity against Penicillium funiculosum ATCC 36839 after 72 hrs by serial dilution method; type: functional; conditions: ATCC 36839, 72 h; in short: as §2
Aspergillus versicolor [19] = assay: Antifungal activity against Aspergillus versicolor ATCC 11730 treated for 72 hrs followed by sub-cultivated for 5 days by serial dilution method; type: functional; in short: as §3
Pseudomonas aeruginosa [20] = assay: Antibacterial activity against Pseudomonas aeruginosa ATCC 27853 after 24 hrs by micro dilution method; type: functional; conditions: ATCC 27853, 24 h; in short: as §4
Salmonella typhimurium [21] = assay: Antibacterial activity against Salmonella Typhimurium ATCC 13311 treated for 24 hrs followed by sub-cultivated for 72 hrs by micro dilution method; type: functional, Salmonella enterica subsp. enterica serovar Typhimurium; conditions: Salmonella enterica; in short: as §1
Aspergillus fumigatus [22] = assay: Antifungal activity against Aspergillus fumigatus human isolate after 72 hrs by serial dilution method; type: functional; in short: as §2
Aspergillus flavus [23] = assay: Antifungal activity against Aspergillus flavus ATCC 9643 treated for 72 hrs followed by sub-cultivated for 5 days by serial dilution method; type: functional; in short: as §3
Staphylococcus aureus [24] = assay: Antibacterial activity against Staphylococcus aureus ATCC 6538 treated for 24 hrs followed by sub-cultivated for 72 hrs by micro dilution method; type: functional; in short: as §1
Aspergillus niger [25] = assay: Antifungal activity against Aspergillus niger ATCC 6275 treated for 72 hrs followed by sub-cultivated for 5 days by serial dilution method; type: functional; in short: as §3
Salmonella typhimurium [26] = assay: Antibacterial activity against Salmonella Typhimurium ATCC 13311 after 24 hrs by micro dilution method; type: functional, Salmonella enterica subsp. enterica serovar Typhimurium; conditions: Salmonella enterica, ATCC 13311, 24 h; in short: as §4
Penicillium ochrochloron [27] = assay: Antifungal activity against Penicillium ochrochloron ATCC 9112 treated for 72 hrs followed by sub-cultivated for 5 days by serial dilution method; type: functional; in short: as §3
Enterobacter cloacae [28] = assay: Antibacterial activity against Enterobacter cloacae human isolate after 24 hrs by micro dilution method; type: functional; in short: as §4
Micrococcus flavus [29] = assay: Antibacterial activity against Micrococcus flavus ATCC 10240 after 24 hrs by micro dilution method; type: functional; conditions: ATCC 10240, 24 h; in short: as §4
Aspergillus versicolor [30] = assay: Antifungal activity against Aspergillus versicolor ATCC 11730 after 72 hrs by serial dilution method; type: functional; conditions: ATCC 11730, 72 h; in short: as §2
Staphylococcus aureus [31] = assay: Antibacterial activity against Staphylococcus aureus ATCC 6538 after 24 hrs by micro dilution method; type: functional; conditions: ATCC 6538, 24 h; in short: as §4
Listeria monocytogenes [32] = assay: Antibacterial activity against Listeria monocytogenes NCTC 7973 after 24 hrs by micro dilution method; type: functional; conditions: NCTC 7973, 24 h; in short: as §4

Row | Compound | MBC (Enterobacter cloacae [1]) [µM] | MIC (Aspergillus flavus [2]) [µM] | MFC (Talaromyces funiculosus [3]) [µM] | MFC (Aspergillus fumigatus [4]) [µM] | MFC (Trichoderma viride [5]) [µM] | MIC (Escherichia coli [6]) [µM] | MIC (Fulvia fulva [7]) [µM] | MIC (Trichoderma viride [8]) [µM] | MIC (Penicillium ochrochloron [9]) [µM] | MIC (Bacillus cereus [10]) [µM] | MBC (Micrococcus flavus [11]) [µM] | MBC (Escherichia coli [12]) [µM] | MBC (Bacillus cereus [13]) [µM] | MIC (Aspergillus niger [14]) [µM] | MBC (Listeria monocytogenes [15]) [µM] | MFC (Fulvia fulva [16]) [µM] | MBC (Pseudomonas aeruginosa [17]) [µM] | MIC (Talaromyces funiculosus [18]) [µM] | MFC (Aspergillus versicolor [19]) [µM] | MIC (Pseudomonas aeruginosa [20]) [µM] | other results
1 | COc1cc(Cc2n[nH]c(=S)n2C(C)C)c(S(=O)(=O)N(C)C)cc1OC | 630 (≈ 252 µg/mL) | 130 (≈ 52.1 µg/mL) | 250 (≈ 100 µg/mL) | 250 (≈ 100 µg/mL) | 30 (≈ 12 µg/mL) | 630 (≈ 252 µg/mL) | 250 (≈ 100 µg/mL) | 10 (≈ 4.01 µg/mL) | 130 (≈ 52.1 µg/mL) | 250 (≈ 100 µg/mL) | 630 (≈ 252 µg/mL) | 630 (≈ 252 µg/mL) | 500 (≈ 200 µg/mL) | 130 (≈ 52.1 µg/mL) | 630 (≈ 252 µg/mL) | 250 (≈ 100 µg/mL) | 630 (≈ 252 µg/mL) | 130 (≈ 52.1 µg/mL) | 380 (≈ 152 µg/mL) | 630 (≈ 252 µg/mL) | MBC (Salmonella typhimurium [21]): 630 µM (≈ 252 µg/mL); MIC (Aspergillus fumigatus [22]): 130 µM (≈ 52.1 µg/mL); MFC (Aspergillus flavus [23]): 380 µM (≈ 152 µg/mL); MBC (Staphylococcus aureus [24]): 380 µM (≈ 152 µg/mL); MFC (Aspergillus niger [25]): 380 µM (≈ 152 µg/mL); MIC (Salmonella typhimurium [26]): 630 µM (≈ 252 µg/mL); MFC (Penicillium ochrochloron [27]): 380 µM (≈ 152 µg/mL); MIC (Enterobacter cloacae [28]): 630 µM (≈ 252 µg/mL); MIC (Micrococcus flavus [29]): 630 µM (≈ 252 µg/mL); MIC (Aspergillus versicolor [30]): 130 µM (≈ 52.1 µg/mL); MIC (Staphylococcus aureus [31]): 380 µM (≈ 152 µg/mL); MIC (Listeria monocytogenes [32]): 630 µM (≈ 252 µg/mL)
2 | CCCCn1c(Cc2cc(OC)c(OC)cc2S(=O)(=O)N(C)C)n[nH]c1=S | 240 (≈ 99.5 µg/mL) | 60 (≈ 24.9 µg/mL) | 240 (≈ 99.5 µg/mL) | 240 (≈ 99.5 µg/mL) | 120 (≈ 49.7 µg/mL) | 480 (≈ 199 µg/mL) | 120 (≈ 49.7 µg/mL) | 60 (≈ 24.9 µg/mL) | 120 (≈ 49.7 µg/mL) | 240 (≈ 99.5 µg/mL) | 480 (≈ 199 µg/mL) | 480 (≈ 199 µg/mL) | 480 (≈ 199 µg/mL) | 60 (≈ 24.9 µg/mL) | 240 (≈ 99.5 µg/mL) | 240 (≈ 99.5 µg/mL) | 480 (≈ 199 µg/mL) | 120 (≈ 49.7 µg/mL) | 480 (≈ 199 µg/mL) | 480 (≈ 199 µg/mL) | MBC (Salmonella typhimurium [21]): 240 µM (≈ 99.5 µg/mL); MIC (Aspergillus fumigatus [22]): 120 µM (≈ 49.7 µg/mL); MFC (Aspergillus flavus [23]): 240 µM (≈ 99.5 µg/mL); MBC (Staphylococcus aureus [24]): 480 µM (≈ 199 µg/mL); MFC (Aspergillus niger [25]): 120 µM (≈ 49.7 µg/mL); MIC (Salmonella typhimurium [26]): 240 µM (≈ 99.5 µg/mL); MFC (Penicillium ochrochloron [27]): 480 µM (≈ 199 µg/mL); MIC (Enterobacter cloacae [28]): 240 µM (≈ 99.5 µg/mL); MIC (Micrococcus flavus [29]): 240 µM (≈ 99.5 µg/mL); MIC (Aspergillus versicolor [30]): 240 µM (≈ 99.5 µg/mL); MIC (Staphylococcus aureus [31]): 240 µM (≈ 99.5 µg/mL); MIC (Listeria monocytogenes [32]): 240 µM (≈ 99.5 µg/mL)
3 | COc1cc(Cc2n[nH]c(=S)n2C(C)(C)C)c(S(=O)(=O)N(C)C)cc1OC | 420 (≈ 174 µg/mL) | 240 (≈ 99.5 µg/mL) | 240 (≈ 99.5 µg/mL) | 120 (≈ 49.7 µg/mL) | 240 (≈ 99.5 µg/mL) | 240 (≈ 99.5 µg/mL) | 240 (≈ 99.5 µg/mL) | 240 (≈ 99.5 µg/mL) | 120 (≈ 49.7 µg/mL) | 240 (≈ 99.5 µg/mL) | 420 (≈ 174 µg/mL) | 420 (≈ 174 µg/mL) | 480 (≈ 199 µg/mL) | 240 (≈ 99.5 µg/mL) | 420 (≈ 174 µg/mL) | 240 (≈ 99.5 µg/mL) | 420 (≈ 174 µg/mL) | 120 (≈ 49.7 µg/mL) | 360 (≈ 149 µg/mL) | 240 (≈ 99.5 µg/mL) | MBC (Salmonella typhimurium [21]): 420 µM (≈ 174 µg/mL); MIC (Aspergillus fumigatus [22]): 20 µM (≈ 8.29 µg/mL); MFC (Aspergillus flavus [23]): 360 µM (≈ 149 µg/mL); MBC (Staphylococcus aureus [24]): 420 µM (≈ 174 µg/mL); MFC (Aspergillus niger [25]): 360 µM (≈ 149 µg/mL); MIC (Salmonella typhimurium [26]): 240 µM (≈ 99.5 µg/mL); MFC (Penicillium ochrochloron [27]): 360 µM (≈ 149 µg/mL); MIC (Enterobacter cloacae [28]): 240 µM (≈ 99.5 µg/mL); MIC (Micrococcus flavus [29]): 240 µM (≈ 99.5 µg/mL); MIC (Aspergillus versicolor [30]): 240 µM (≈ 99.5 µg/mL); MIC (Staphylococcus aureus [31]): 240 µM (≈ 99.5 µg/mL); MIC (Listeria monocytogenes [32]): 240 µM (≈ 99.5 µg/mL)
